These results are taken from ChEMBL document CHEMBL1811781, “Arthrinins A-D: novel diterpenoids and further constituents from the sponge derived fungus Arthrinium sp” (Bioorg Med Chem, 2011).

The target of assay [1] is Hepatocyte growth factor receptor (Homo sapiens, UniProt P08581). Kind of assay: Inhibition of wild type MET assessed as 33Pi incorporation after 60 mins by scintillation counting. A digest of the protocol: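 Wild-type MET phosphorylates poly(Ala,Glu,Lys,Tyr) in HEPES-NaOH pH 7.5 (70 mM) with 3 mM MgCl2, 3 mM MnCl2, orthovanadate, 1.2 mM DTT, PEG, 1 µM [γ-33P]-ATP, at 30 °C for 60 min. Stop with 2% H3PO4, wash, scintillation count. IC50 from residual activity at 10 singlicate concentrations.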
Sequence of Hepatocyte growth factor receptor (P08581 whole entry): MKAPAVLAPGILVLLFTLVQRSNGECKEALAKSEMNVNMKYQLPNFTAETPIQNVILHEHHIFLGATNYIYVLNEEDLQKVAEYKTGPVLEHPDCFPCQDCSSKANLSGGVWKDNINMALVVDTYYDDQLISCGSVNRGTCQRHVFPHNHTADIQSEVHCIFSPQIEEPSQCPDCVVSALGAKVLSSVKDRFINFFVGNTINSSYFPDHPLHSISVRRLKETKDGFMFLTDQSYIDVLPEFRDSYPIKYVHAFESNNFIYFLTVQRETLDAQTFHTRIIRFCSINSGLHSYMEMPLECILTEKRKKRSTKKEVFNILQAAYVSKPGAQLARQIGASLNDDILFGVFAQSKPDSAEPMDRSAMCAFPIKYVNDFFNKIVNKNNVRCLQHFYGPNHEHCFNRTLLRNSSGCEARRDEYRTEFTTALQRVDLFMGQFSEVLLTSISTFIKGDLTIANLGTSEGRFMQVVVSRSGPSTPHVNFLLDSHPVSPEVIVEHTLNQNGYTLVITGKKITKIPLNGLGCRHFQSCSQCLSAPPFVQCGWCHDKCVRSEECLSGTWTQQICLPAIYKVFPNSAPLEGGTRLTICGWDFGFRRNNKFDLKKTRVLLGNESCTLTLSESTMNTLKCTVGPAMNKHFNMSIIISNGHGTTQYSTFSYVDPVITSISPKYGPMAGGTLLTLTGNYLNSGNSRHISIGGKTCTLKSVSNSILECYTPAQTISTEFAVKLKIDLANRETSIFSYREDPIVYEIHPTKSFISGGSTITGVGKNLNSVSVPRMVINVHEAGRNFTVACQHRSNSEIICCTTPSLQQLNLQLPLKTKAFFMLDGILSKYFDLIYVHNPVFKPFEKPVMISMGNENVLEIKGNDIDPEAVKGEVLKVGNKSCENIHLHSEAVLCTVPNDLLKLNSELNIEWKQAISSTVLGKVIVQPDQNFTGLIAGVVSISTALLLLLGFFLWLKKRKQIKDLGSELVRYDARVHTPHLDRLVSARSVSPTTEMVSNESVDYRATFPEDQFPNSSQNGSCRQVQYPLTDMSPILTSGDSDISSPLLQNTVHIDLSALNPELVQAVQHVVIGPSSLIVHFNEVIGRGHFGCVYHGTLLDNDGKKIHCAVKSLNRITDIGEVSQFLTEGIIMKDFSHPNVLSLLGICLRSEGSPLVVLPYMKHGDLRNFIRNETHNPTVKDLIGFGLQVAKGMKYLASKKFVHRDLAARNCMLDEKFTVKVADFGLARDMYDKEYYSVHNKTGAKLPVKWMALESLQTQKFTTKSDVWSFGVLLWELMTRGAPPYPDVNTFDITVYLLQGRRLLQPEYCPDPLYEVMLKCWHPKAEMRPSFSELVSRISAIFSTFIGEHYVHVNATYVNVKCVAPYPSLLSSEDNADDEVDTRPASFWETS

Assay [2] deals with NUAK family SNF1-like kinase 1 (Homo sapiens) (UniProt O60285). Kind of assay: (§1) Inhibition of recombinant ARK5 assessed as 33Pi incorporation after 60 mins by scintillation counting. The essentials: (§2)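 Kinase reaction uses RBER-CHKtide as substrate in HEPES-NaOH pH 7.5 (70 mM) with 3 mM each MgCl2 and MnCl2, orthovanadate, 1.2 mM DTT, PEG and 1 µM [γ-33P]-ATP. Run at 30 °C for 60 min, quenched in 2% H3PO4, saline-washed, scintillation-counted. Residual activity at 10 concentrations (singlicate) gives IC50.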

In assay [3] the target is Aurora kinase B (Homo sapiens, UniProt Q96GD4). Kind of assay: Inhibition of recombinant Aurora-b assessed as 33Pi incorporation after 60 mins by scintillation counting. A digest of the protocol: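 Substrate tetra(LRRWSLG) with recombinant Aurora-B. Buffer is 70 mM HEPES-NaOH pH 7.5, 3 mM MgCl2, 3 mM MnCl2, orthovanadate, 1.2 mM DTT, PEG, with 1 µM [γ-33P]-ATP. After 60 min at 30 °C, 2% H3PO4 stop, NaCl washes, 33Pi counted. IC50 fitted from 10 singlicate concentrations.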
Sequence of Aurora kinase B (Q96GD4 whole entry): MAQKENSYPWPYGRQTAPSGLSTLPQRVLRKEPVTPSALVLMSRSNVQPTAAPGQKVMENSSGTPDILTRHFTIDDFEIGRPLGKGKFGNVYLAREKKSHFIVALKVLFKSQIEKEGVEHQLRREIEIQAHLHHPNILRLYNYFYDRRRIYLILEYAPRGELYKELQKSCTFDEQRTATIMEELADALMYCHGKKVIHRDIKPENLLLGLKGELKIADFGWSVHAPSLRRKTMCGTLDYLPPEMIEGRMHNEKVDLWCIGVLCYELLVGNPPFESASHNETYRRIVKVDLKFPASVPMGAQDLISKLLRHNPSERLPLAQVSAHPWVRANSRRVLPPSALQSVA

Assay [4] has as its target Vascular endothelial growth factor receptor 2 (Homo sapiens, UniProt P35968). Kind of assay: Inhibition of recombinant VEGF-R2 assessed as 33Pi incorporation after 60 mins by scintillation counting. A digest of the protocol:
(§3)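 Tyrosine kinases assayed on poly(Glu,Tyr) in 70 mM HEPES-NaOH pH 7.5, 3 mM MgCl2, 3 mM MnCl2, orthovanadate, 1.2 mM DTT, PEG, 1 µM [γ-33P]-ATP; 30 °C for 60 min, then 2% H3PO4 stop, saline wash, 33Pi scintillation. IC50 derived from residual activity at 10 concentrations in singlicate.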

The target in assay [5] is Serine/threonine-protein kinase pim-1 (Homo sapiens, UniProt P11309). Kind of assay: Inhibition of recombinant PIM1 assessed as 33Pi incorporation after 60 mins by scintillation counting. A digest of the protocol:
(§4)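 Recombinant kinase with GSK3(14-27) substrate in 70 mM HEPES-NaOH pH 7.5, 3 mM MgCl2, 3 mM MnCl2, Na-orthovanadate, 1.2 mM DTT, PEG, 1 µM [γ-33P]-ATP. Incubated 30 °C, 60 min, stopped with 2% H3PO4, washed with 0.9% NaCl, 33Pi counted. IC50 from residual activity over 10 concentrations in singlicate.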

Assay [6] has as its system A2780. Kind of assay: Antiproliferative activity against human cisplatin resistant A2780 cells after 24 hrs by MTT assay. In kind it is functional, cell-based. The essentials:
(§5)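 Microplate MTT proliferation read-out, scored against untreated controls; each experiment run in triplicate.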
In general terms: Tetrazolium assays rely on reduction of a dye to a coloured formazan, in cell work by metabolically active cells.

In assay [7] the target is Serine/threonine-protein kinase Nek6 (Homo sapiens, UniProt Q9HC98). Kind of assay: Inhibition of recombinant NEK6 assessed as 33Pi incorporation after 60 mins by scintillation counting. A digest of the protocol:
as §4

Assay [8] concerns the target Tyrosine-protein kinase receptor UFO (Homo sapiens) (UniProt P30530). The experiment in a line: (§6) Inhibition of recombinant AXL assessed as 33Pi incorporation after 60 mins by scintillation counting. A digest of the protocol: as §3
Assay [9] concerns the target Proto-oncogene tyrosine-protein kinase Src (Homo sapiens, UniProt P12931). The experiment in a line: Inhibition of recombinant SRC assessed as 33Pi incorporation after 60 mins by scintillation counting. The essentials: as §3
The subject of assay [10] is A2780. The experiment in a line: Antiproliferative activity against human A2780 cells after 24 hrs by MTT assay. In kind it is functional, cell-based. The essentials: as §5
Assay [11] has as its target Serine/threonine-protein kinase Nek2 (Homo sapiens) (UniProt P51955). Kind of assay: (§7) Inhibition of recombinant NEK2 assessed as 33Pi incorporation after 60 mins by scintillation counting. The essentials: (§8)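 NEK2 reaction on RB-CTF substrate. Contains 70 mM HEPES-NaOH pH 7.5, 3 mM MgCl2/MnCl2, orthovanadate, 1.2 mM DTT, PEG and 1 µM [γ-33P]-ATP. Incubation is 30 °C, 60 min, followed by 2% H3PO4 stop, 0.9% NaCl washes and 33Pi scintillation counting. IC50 from 10 concentrations in singlicate.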

In assay [12] the test system is L5178Y. Kind of assay: Antiproliferative activity against mouse L5178Y cells after 24 hrs by MTT assay. The class given is functional, cell-based. The essentials: as §5
Assay [13] has as its system HUVEC. The experiment in a line: Inhibition of VEGF-A induced HUVEC cell sprouting after 24 hrs by angiogenesis assay. The class given is functional, cell-based. The following applies: Homo sapiens. A digest of the protocol:
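HUVEC spheroids (500 cells, formed overnight in hanging drops) embedded in collagen gel. Compound plus VEGF-A (25 ng/mL final) added after 30 min; 37 °C for 24 h, then paraformaldehyde fixation. Mean cumulative sprout length of 10 random spheroids per point; seven concentrations, 10 µM to 10 nM, in singlicate for IC50.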

In assay [14] the target is Insulin-like growth factor 1 receptor (Homo sapiens, UniProt P08069). Kind of assay: Inhibition of recombinant IGF1-R assessed as 33Pi incorporation after 60 mins by scintillation counting. A digest of the protocol:
as §3

Assay [15] has as its target Serine/threonine-protein kinase PLK1 (Homo sapiens, UniProt P53350). The experiment in a line: Inhibition of recombinant PLK1 assessed as 33Pi incorporation after 60 mins by scintillation counting. A digest of the protocol: as §2
Assay [16] has as its system K562. The experiment in a line: Antiproliferative activity against human K562 cells after 24 hrs by MTT assay. The class given is functional, cell-based. The essentials: as §5
For assay [17], the target named is Serine/threonine-protein kinase N1 (Homo sapiens, UniProt Q16512). The experiment in a line: Inhibition of recombinant PRK1 assessed as 33Pi incorporation after 60 mins by scintillation counting. A digest of the protocol: as §2
Assay [18] has as its target ALK tyrosine kinase receptor (Homo sapiens, UniProt Q9UM73). The experiment in a line: Inhibition of recombinant ALK assessed as 33Pi incorporation after 60 mins by scintillation counting. The essentials: as §3
For assay [19], the target named is RAC-alpha serine/threonine-protein kinase (Homo sapiens, UniProt P31749). The experiment in a line: Inhibition of recombinant AKT1 assessed as 33Pi incorporation after 60 mins by scintillation counting. A digest of the protocol:
as §4

For assay [20], the target named is Focal adhesion kinase 1 (Homo sapiens, UniProt Q05397). Kind of assay: Inhibition of recombinant FAK assessed as 33Pi incorporation after 60 mins by scintillation counting. The essentials:
as §3

Assay [21] concerns the target Dual specificity mitogen-activated protein kinase kinase 1 (Homo sapiens, UniProt Q02750). Kind of assay: Inhibition of wild type MEK1 assessed as 33Pi incorporation after 60 mins by scintillation counting. The essentials: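 ERK2-KR is the substrate for wild-type MEK1 in 70 mM HEPES-NaOH pH 7.5 containing 3 mM MgCl2, 3 mM MnCl2, orthovanadate, 1.2 mM DTT, PEG and 1 µM [γ-33P]-ATP. Reaction runs 60 min at 30 °C and is stopped with 2% H3PO4; incorporated 33Pi is counted after washing. IC50 comes from 10 concentrations tested once each.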

In assay [22] the target is NUAK family SNF1-like kinase 1 (Homo sapiens, UniProt O60285). Described as §1. The essentials:
as §2

Assay [23] addresses Tyrosine-protein kinase receptor UFO (Homo sapiens, UniProt P30530). The assay is described as §6. The essentials: as §3
Assay [24] has as its target Serine/threonine-protein kinase Nek2 (Homo sapiens, UniProt P51955). The assay is described as §7. A digest of the protocol: as §8
Where [25] appears, read: Homo sapiens, A2780, 24 h, read-out: IC50.
[26] abbreviates: Mus musculus, L5178Y, 24 h, read-out: IC50.
[27] abbreviates: Homo sapiens, K562, 24 h, read-out: IC50.

Activity calls are given as the source filed them. No cut-off for these calls is given here. Where only a bound is given, the exact number is not on record here.

Sequence of Serine/threonine-protein kinase Nek6 (Q9HC98 whole entry): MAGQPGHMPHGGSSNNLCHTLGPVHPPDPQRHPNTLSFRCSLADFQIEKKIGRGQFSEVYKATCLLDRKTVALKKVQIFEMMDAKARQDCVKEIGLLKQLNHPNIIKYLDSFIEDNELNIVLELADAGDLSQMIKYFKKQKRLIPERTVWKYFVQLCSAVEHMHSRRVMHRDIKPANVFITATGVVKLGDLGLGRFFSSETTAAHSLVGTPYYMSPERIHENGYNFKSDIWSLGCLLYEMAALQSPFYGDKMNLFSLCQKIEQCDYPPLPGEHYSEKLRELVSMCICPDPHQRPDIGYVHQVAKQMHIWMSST
Sequence of Proto-oncogene tyrosine-protein kinase Src (P12931 2-536 limits assumed): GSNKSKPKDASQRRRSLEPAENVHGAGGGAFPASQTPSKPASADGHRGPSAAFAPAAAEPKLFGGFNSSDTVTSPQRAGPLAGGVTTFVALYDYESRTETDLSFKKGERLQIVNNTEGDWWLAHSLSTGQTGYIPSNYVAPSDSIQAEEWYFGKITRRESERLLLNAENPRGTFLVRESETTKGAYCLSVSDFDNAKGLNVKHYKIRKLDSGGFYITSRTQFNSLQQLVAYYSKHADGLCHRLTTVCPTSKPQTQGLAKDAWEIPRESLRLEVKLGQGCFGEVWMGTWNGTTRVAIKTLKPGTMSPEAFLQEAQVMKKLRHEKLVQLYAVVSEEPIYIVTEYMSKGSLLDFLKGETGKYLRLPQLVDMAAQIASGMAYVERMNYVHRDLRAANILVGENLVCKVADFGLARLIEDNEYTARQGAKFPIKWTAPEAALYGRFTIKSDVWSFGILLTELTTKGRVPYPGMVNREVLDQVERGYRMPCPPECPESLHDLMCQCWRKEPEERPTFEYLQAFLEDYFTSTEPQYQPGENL
Sequence of Insulin-like growth factor 1 receptor (P08069 31-736 limits assumed): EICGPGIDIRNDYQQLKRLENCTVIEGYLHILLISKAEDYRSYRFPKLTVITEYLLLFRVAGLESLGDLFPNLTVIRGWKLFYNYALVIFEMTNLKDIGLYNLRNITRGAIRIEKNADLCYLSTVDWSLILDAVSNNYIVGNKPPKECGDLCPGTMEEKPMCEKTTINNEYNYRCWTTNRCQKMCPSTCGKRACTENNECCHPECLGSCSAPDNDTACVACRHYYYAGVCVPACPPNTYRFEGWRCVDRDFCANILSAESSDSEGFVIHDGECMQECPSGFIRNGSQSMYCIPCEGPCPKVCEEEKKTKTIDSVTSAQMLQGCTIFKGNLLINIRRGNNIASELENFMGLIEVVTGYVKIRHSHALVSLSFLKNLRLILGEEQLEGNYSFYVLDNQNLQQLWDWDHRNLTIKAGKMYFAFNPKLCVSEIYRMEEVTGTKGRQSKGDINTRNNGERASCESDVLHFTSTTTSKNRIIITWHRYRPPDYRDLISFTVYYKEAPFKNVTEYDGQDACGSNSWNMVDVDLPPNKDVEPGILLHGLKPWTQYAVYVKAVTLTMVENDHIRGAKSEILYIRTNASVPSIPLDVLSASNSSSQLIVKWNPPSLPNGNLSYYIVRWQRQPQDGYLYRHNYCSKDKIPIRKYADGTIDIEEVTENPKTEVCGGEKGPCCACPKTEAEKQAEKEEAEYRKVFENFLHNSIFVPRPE
Sequence of Insulin-like growth factor 1 receptor (P08069 741-1367 limits assumed): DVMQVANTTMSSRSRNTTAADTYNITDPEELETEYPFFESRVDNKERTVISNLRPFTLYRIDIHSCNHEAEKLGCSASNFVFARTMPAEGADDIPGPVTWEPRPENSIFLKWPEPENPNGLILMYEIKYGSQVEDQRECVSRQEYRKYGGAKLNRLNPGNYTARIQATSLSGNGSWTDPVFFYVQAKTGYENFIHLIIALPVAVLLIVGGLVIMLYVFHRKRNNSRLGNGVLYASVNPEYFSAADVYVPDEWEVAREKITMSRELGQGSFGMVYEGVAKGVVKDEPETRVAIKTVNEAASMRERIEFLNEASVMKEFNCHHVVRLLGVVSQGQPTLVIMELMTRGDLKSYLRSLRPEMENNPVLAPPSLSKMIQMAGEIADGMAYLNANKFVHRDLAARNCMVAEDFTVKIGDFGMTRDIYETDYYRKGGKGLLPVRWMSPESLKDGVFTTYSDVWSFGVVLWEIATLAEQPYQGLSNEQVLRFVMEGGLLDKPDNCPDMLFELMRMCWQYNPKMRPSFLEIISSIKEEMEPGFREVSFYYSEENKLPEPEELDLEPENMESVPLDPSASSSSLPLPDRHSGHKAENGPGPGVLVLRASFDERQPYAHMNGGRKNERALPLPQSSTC
Sequence of RAC-alpha serine/threonine-protein kinase (P31749 whole entry): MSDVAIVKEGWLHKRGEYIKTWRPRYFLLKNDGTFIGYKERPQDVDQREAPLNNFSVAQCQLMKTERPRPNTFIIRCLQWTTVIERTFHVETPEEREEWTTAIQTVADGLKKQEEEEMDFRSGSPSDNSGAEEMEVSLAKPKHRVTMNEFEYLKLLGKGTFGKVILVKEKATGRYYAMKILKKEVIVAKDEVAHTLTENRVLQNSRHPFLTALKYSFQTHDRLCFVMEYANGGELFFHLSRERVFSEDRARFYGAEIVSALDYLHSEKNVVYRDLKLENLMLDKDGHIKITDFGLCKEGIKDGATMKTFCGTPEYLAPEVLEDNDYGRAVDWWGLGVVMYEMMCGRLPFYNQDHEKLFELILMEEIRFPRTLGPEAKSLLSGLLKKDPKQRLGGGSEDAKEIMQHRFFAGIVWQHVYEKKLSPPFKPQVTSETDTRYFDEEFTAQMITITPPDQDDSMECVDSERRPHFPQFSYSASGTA
Sequence of Dual specificity mitogen-activated protein kinase kinase 1 (Q02750 whole entry): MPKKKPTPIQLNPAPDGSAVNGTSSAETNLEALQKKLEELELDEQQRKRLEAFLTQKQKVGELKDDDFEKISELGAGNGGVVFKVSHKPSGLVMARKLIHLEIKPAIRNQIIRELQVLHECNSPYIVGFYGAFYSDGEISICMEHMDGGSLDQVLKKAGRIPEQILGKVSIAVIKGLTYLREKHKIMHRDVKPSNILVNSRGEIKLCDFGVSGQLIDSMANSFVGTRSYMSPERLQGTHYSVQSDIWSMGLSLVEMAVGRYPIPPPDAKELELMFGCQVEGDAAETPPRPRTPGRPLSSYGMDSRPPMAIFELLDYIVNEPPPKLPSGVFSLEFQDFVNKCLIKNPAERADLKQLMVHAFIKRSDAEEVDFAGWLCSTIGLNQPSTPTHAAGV

On to `C=C[C@]1(C)C=C2[C@@H](O)[C@@H]3OC(=O)[C@@]4(C)CC[C@H]5C[C@]5([C@@H]34)[C@@]2(O)C(=O)C1` [MYROCIN D], for which the inhibition entry in assay [1], in [2], in assay [3], in assay [4], in assay [5] and in [7] was “inactive” each time. For the same compound, the inhibition entry in assay [8], in [9], in [11], in assay [14], in assay [15] and in [17] was “inactive” throughout. Also, the inhibition result in assay [18], in [19], in [20] and in assay [21] was “inactive” in each case. In addition, the IC50 (commonly the concentration that gives 50% inhibition) in assay [6] (setting [25]) is 66 µM; in assay [10] (setting [25]) it was 41.3 µM; in [12] (setting [26]) it was 2.05 µM; in assay [13], 2.6 µM; in [16] (setting [27]) it was 50.3 µM.

For the compound `C=Cc1c(C)cc(O)c2c1[C@H](O)[C@H]1OC(=O)[C@]3(C)CC[C@@H]4C[C@@]24[C@H]13` [ARTHRININ A], the IC50 result in assay [6] (a2780), in assay [10] (a2780), in assay [12] (l5178y) and in assay [16] (k562) was “Not Active” throughout.

With `Cc1cc(O)c2c(c1)[C@H](O)[C@H]1OC(=O)[C@]3(C)CC[C@@H]4C[C@@]24[C@H]13` [ARTHRININ C], the IC50 result in assay [6] (a2780), in [10] (a2780), in assay [12] (l5178y) and in [16] (k562) was “Not Active” each time.

Turning to `Cc1cc(O)cc2oc3cc(O)cc(O)c3c(=O)c12` [NORLICHEXANTHONE], the IC50 in assay [1] is more than 100 µM; in assay [22], 33 µM; in assay [3] it was 3 µM; in assay [4], 11.7 µM; in [5], 0.3 µM; in [6] (setting [25]), 74 µM. In addition, the IC50 in [7] is more than 100 µM; in assay [23], more than 100 µM; in assay [9] it was 35 µM; in assay [10] (setting [25]), 68.2 µM; in assay [24], more than 100 µM; in [12] (setting [26]), 1.16 µM. The IC50 in assay [14] is 33.3 µM; in [15], 75.7 µM; in assay [16] (setting [27]), 254 µM; in assay [17], 54.9 µM; in assay [18] it was 41.3 µM; in assay [19], more than 100 µM. Also, the IC50 in assay [20] and in [21] was more than 100 µM throughout.

On to `C=Cc1c(C)cc2c(c1O)[C@]13C[C@H]1CC[C@@]1(C)C(=O)O[C@H]([C@H]2O)[C@@H]31` [ARTHRININ B], for which the IC50 result in assay [6] (a2780), in assay [10] (a2780), in [12] (l5178y) and in assay [16] (k562) was “Not Active” in each case.

In the case of `CCN(CC)CCNC(=O)c1c(C)[nH]c(/C=C2\C(=O)Nc3ccc(F)cc32)c1C` [SUNITINIB], half-maximal inhibition in [13] (IC50) required 0.12 µM.

Take `C/C=C1\NC(=O)[C@H](Cc2ccccc2)NC(=O)[C@@H](C(C)C)NC(=O)[C@@H]([C@H](C)CC)NC(=O)[C@H](NC(=O)[C@H](NC(=O)[C@H](CCCN)NC(=O)[C@H]2CCCN2C(=O)[C@H](NC(=O)[C@@H](NC(=O)[C@@H](NC(=O)[C@H](NC(=O)CCCC(C)C)C(C)C)[C@@H](C)O)C(C)C)C(C)C)[C@H](C)CC)[C@H](C)OC(=O)[C@H](C(C)C)NC1=O` [KAHALALIDE F]: the IC50 in assay [12] (setting [26]) stood at 4.3 µM.

For the compound `C=Cc1c(C)cc(O)c2c1[C@H](O)[C@@H](O)[C@H]1[C@]23C[C@H]3CC[C@@]1(C)C(=O)OC` [ARTHRININ D], the IC50 result in assay [6] (a2780), in assay [10] (a2780), in assay [12] (l5178y) and in [16] (k562) was “Not Active” each time.

Turning to `C=C[C@@]1(C)C=C2C(=O)C(O)=C3[C@](C)(C(=O)O)CC[C@@H]4C[C@]34[C@]2(O)C(=O)C1` [MYROCIN A], the inhibition result in [1], in assay [2], in [3], in assay [4], in [5] and in assay [7] was “inactive” in each case. The inhibition entry in [8], in assay [9], in assay [11], in assay [14], in [15] and in [17] was “inactive” each time. In addition, the inhibition entry in assay [18], in assay [19], in assay [20] and in assay [21] was “inactive” in each case. Besides, the IC50 in assay [6] (setting [25]) worked out at 155 µM; in assay [10] (setting [25]), 28.2 µM; in assay [12] (setting [26]) it was 2.74 µM; in assay [13], 3.7 µM; in assay [16] (setting [27]), 42 µM.
